# Test results: ChEMBL document CHEMBL3414425, “Synthesis and biological evaluation of new imidazo[2,1-b][1,3,4]thiadiazole-benzimidazole derivatives” (Eur J Med Chem, 2015)
# The source made the active and inactive calls. The rule behind the calls is not given here.
# How the values were obtained:
# [1] = system: Mycobacterium tuberculosis; assay: Antitubercular activity against Mycobacterium tuberculosis H37Rv ATCC 27294/XDR-TB incubated for 28 days by agar dilution method; format: functional; details: 672 h
# Summary of the method: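 Agar dilution: two-fold dilutions in Middlebrook 7H11 agar with OADC. Inoculum from fresh 7H11/OADC slants adjusted to 1 mg/mL wet weight in 0.05% Tween 80 saline, diluted 10^-2 (~10⁷ cfu/mL); 5 µL spotted per tube. Incubated 37 °C; MIC, lowest concentration fully inhibiting growth, read after 28 days, in triplicate.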
# Escherichia coli [2] = assay: Antibacterial activity against Escherichia coli at 1 mg/ml incubated for 18 hrs by well plate technique; format: functional; details: for zone of inhibition at 1000 µg/mL: read-out: DIZ
# Summary of the method: (§1)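 Bacteria kept on nutrient agar at 37 °C, grown statically in nutrient broth (start ~10-100 cfu/mL) at 37 °C for 18-24 h. Suspensions diluted in saline and spread on nutrient agar, then wells cut with a cork borer. Compound in DMSO at 1 or 0.5 mg/mL added to wells, 37 °C, 18 h. Inhibition zone diameter measured minus DMSO value; triplicate; streptomycin standard.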
# Escherichia coli [3] = assay: Antibacterial activity against Escherichia coli at 0.5 mg/ml incubated for 18 hrs by well plate technique; format: functional; details: for zone of inhibition at 500 µg/mL: read-out: DIZ; summary of the method: as §1
# Staphylococcus aureus [4] = assay: Antibacterial activity against Staphylococcus aureus at 1 mg/ml incubated for 18 hrs by well plate technique; format: functional; details: for zone of inhibition at 1000 µg/mL: read-out: DIZ; summary of the method: as §1
# Staphylococcus aureus [5] = assay: Antibacterial activity against Staphylococcus aureus at 0.5 mg/ml incubated for 18 hrs by well plate technique; format: functional; details: for zone of inhibition at 500 µg/mL: read-out: DIZ; summary of the method: as §1
# Pseudomonas aeruginosa [6] = assay: Antibacterial activity against Pseudomonas aeruginosa at 1 mg/ml incubated for 18 hrs by well plate technique; format: functional; details: for zone of inhibition at 1000 µg/mL: read-out: DIZ; summary of the method: as §1
# Pseudomonas aeruginosa [7] = assay: Antibacterial activity against Pseudomonas aeruginosa at 0.5 mg/ml incubated for 18 hrs by well plate technique; format: functional; details: for zone of inhibition at 500 µg/mL: read-out: DIZ; summary of the method: as §1
# Salmonella typhi [8] = assay: Antibacterial activity against Salmonella typhi at 1 mg/ml incubated for 18 hrs by well plate technique; format: functional, Salmonella enterica subsp. enterica serovar Typhi; details: for zone of inhibition at 1000 µg/mL: Salmonella enterica, read-out: DIZ; for diameter of the inhibition zone (DIZ): Salmonella enterica subsp. enterica serovar Typhi
# Summary of the method: (§2)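 Well diffusion on nutrient agar; strains kept on nutrient agar at 37 °C, grown statically in nutrient broth 18-24 h at 37 °C, diluted in saline, 0.1 ml spread per plate. Compounds in DMSO at 1 and 0.5 mg/mL added to cork-bored wells; 18 h at 37 °C. Inhibition zone diameter measured, DMSO value subtracted; triplicate; streptomycin reference.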
# Salmonella typhi [9] = assay: Antibacterial activity against Salmonella typhi at 0.5 mg/ml incubated for 18 hrs by well plate technique; format: functional, Salmonella enterica subsp. enterica serovar Typhi; details: for zone of inhibition at 500 µg/mL: Salmonella enterica, read-out: DIZ; for diameter of the inhibition zone (DIZ): Salmonella enterica subsp. enterica serovar Typhi; summary of the method: as §2
# Aspergillus flavus [10] = assay: Antifungal activity against Aspergillus flavus at 1 mg/ml incubated for 3 days; format: functional; details: for zone of inhibition at 1000 µg/mL: 72 h, read-out: IZ
# Summary of the method: (§3)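 Well plate method on potato dextrose agar. Fungal stock suspended in distilled water with Tween 80 and swabbed over plates. Samples in DMSO at 1 and 0.5 mg/mL added to wells, incubated 25 °C for 3 days, then scored for inhibition zones; fluconazole standard.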
# Aspergillus flavus [11] = assay: Antifungal activity against Aspergillus flavus at 0.5 mg/ml incubated for 3 days; format: functional; details: for zone of inhibition at 500 µg/mL: 72 h, read-out: IZ; summary of the method: as §3
# [12] = system: Chrysosporium keratinophilum; assay: Antifungal activity against Chrysosporium keratinophilum at 1 mg/ml incubated for 3 days; format: functional; details: for zone of inhibition at 1000 µg/mL: 72 h, read-out: IZ; summary of the method: as §3
# [13] = system: Chrysosporium keratinophilum; assay: Antifungal activity against Chrysosporium keratinophilum at 0.5 mg/ml incubated for 3 days; format: functional; details: for zone of inhibition at 500 µg/mL: 72 h, read-out: IZ; summary of the method: as §3
# Candida albicans [14] = assay: Antifungal activity against Candida albicans at 1 mg/ml incubated for 3 days; format: functional; details: for zone of inhibition at 1000 µg/mL: 72 h, read-out: IZ; summary of the method: as §3
# Candida albicans [15] = assay: Antifungal activity against Candida albicans at 0.5 mg/ml incubated for 3 days; format: functional; details: for zone of inhibition at 500 µg/mL: 72 h, read-out: IZ; summary of the method: as §3
# [16] = Antioxidant activity assessed as DPPH radical scavenging activity incubated for 10 mins by UV-visible spectrometry; format: physicochemical
# Summary of the method: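 DPPH free-radical scavenging; absorbance read at 517 nm against a methanol blank. % scavenging = (A control − A sample)/A control × 100.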
SMILES,MIC [1],zone of inhibition at 1000 µg/mL (Escherichia coli [2]),zone of inhibition at 500 µg/mL (Escherichia coli [3]),zone of inhibition at 1000 µg/mL (Staphylococcus aureus [4]),zone of inhibition at 500 µg/mL (Staphylococcus aureus [5]),zone of inhibition at 1000 µg/mL (Pseudomonas aeruginosa [6]),zone of inhibition at 500 µg/mL (Pseudomonas aeruginosa [7]),zone of inhibition at 1000 µg/mL (Salmonella typhi [8]),zone of inhibition at 500 µg/mL (Salmonella typhi [9]),zone of inhibition at 1000 µg/mL (Aspergillus flavus [10]),zone of inhibition at 500 µg/mL (Aspergillus flavus [11]),zone of inhibition at 1000 µg/mL [12],zone of inhibition at 1000 µg/mL (Candida albicans [14]),inhibition zone (IZ) (Candida albicans [15]),inhibition (INH) [16],inhibition zone (IZ) (Aspergillus flavus [10]),inhibition zone (IZ) (Aspergillus flavus [11]),inhibition zone (IZ) [12],inhibition zone (IZ) [13],inhibition zone (IZ) (Candida albicans [14]),also measured
COc1ccc(-c2nc3sc(-c4ccccc4)nn3c2-c2nc3cc([N+](=O)[O-])ccc3[nH]2)cc1,50 µg/mL,4 mm,3 mm,4 mm,2 mm,5 mm,3 mm,6 mm,3 mm,3 mm,1 mm,4 mm,3 mm,inactive,23.4%,–,–,–,–,–,zone of inhibition at 500 µg/mL [13]: 2 mm
Cc1ccc(-c2nc3sc(C)nn3c2-c2nc3cc([N+](=O)[O-])ccc3[nH]2)cc1,50 µg/mL,–,–,–,–,–,–,–,–,–,–,–,–,inactive,28.9%,inactive,inactive,inactive,inactive,inactive,diameter of the inhibition zone (DIZ) (Escherichia coli [2]): inactive; diameter of the inhibition zone (DIZ) (Escherichia coli [3]): inactive; diameter of the inhibition zone (DIZ) (Staphylococcus aureus [4]): inactive; diameter of the inhibition zone (DIZ) (Staphylococcus aureus [5]): inactive; diameter of the inhibition zone (DIZ) (Pseudomonas aeruginosa [6]): inactive; diameter of the inhibition zone (DIZ) (Pseudomonas aeruginosa [7]): inactive; diameter of the inhibition zone (DIZ) (Salmonella typhi [8]): inactive; diameter of the inhibition zone (DIZ) (Salmonella typhi [9]): inactive
COc1ccc(-c2nc3sc(-c4ccc(F)cc4)nn3c2-c2nc3cc(Cl)ccc3[nH]2)cc1,50 µg/mL,5 mm,1 mm,4 mm,1 mm,2 mm,1 mm,3 mm,0 mm,4 mm,2 mm,4 mm,5 mm,–,38.6%,–,–,–,–,–,zone of inhibition at 500 µg/mL [13]: 1 mm; zone of inhibition at 500 µg/mL (Candida albicans [15]): 2 mm
COc1ccc(-c2nc3sc(-c4ccc(C)cc4)nn3c2-c2nc3ccccc3[nH]2)cc1,12.5 µg/mL,–,–,–,–,–,–,–,–,–,–,–,–,inactive,21.6%,inactive,inactive,inactive,inactive,inactive,diameter of the inhibition zone (DIZ) (Escherichia coli [2]): inactive; diameter of the inhibition zone (DIZ) (Escherichia coli [3]): inactive; diameter of the inhibition zone (DIZ) (Staphylococcus aureus [4]): inactive; diameter of the inhibition zone (DIZ) (Staphylococcus aureus [5]): inactive; diameter of the inhibition zone (DIZ) (Pseudomonas aeruginosa [6]): inactive; diameter of the inhibition zone (DIZ) (Pseudomonas aeruginosa [7]): inactive; diameter of the inhibition zone (DIZ) (Salmonella typhi [8]): inactive; diameter of the inhibition zone (DIZ) (Salmonella typhi [9]): inactive
Cc1ccc(-c2nc3sc(C)nn3c2-c2nc3cc(Cl)ccc3[nH]2)cc1,50 µg/mL,8 mm,5 mm,10 mm,7 mm,9 mm,6 mm,8 mm,7 mm,3 mm,1 mm,2 mm,4 mm,–,30.6%,–,–,–,inactive,–,zone of inhibition at 500 µg/mL (Candida albicans [15]): 1 mm
CN[C@@H]1[C@H](O[C@H]2[C@H](O[C@H]3[C@H](O)[C@@H](O)[C@H](N=C(N)N)[C@@H](O)[C@@H]3N=C(N)N)O[C@@H](C)[C@]2(O)C=O)O[C@@H](CO)[C@H](O)[C@H]1O [STREPTOMYCIN],–,18.6 mm,14.3 mm,16.8 mm,12.5 mm,16.7 mm,13.6 mm,17.2 mm,15.7 mm,–,–,–,–,–,–,–,–,–,–,–,–
COc1ccc(-c2nc3sc(-c4ccc(Cl)cc4)nn3c2-c2nc3ccccc3[nH]2)cc1,12.5 µg/mL,3 mm,1 mm,3 mm,2 mm,2 mm,1 mm,3 mm,1 mm,–,–,–,–,inactive,20.9%,inactive,inactive,inactive,inactive,inactive,–
NC(=O)c1cnccn1 [PYRAZINAMIDE],50 µg/mL,–,–,–,–,–,–,–,–,–,–,–,–,–,–,–,–,–,–,–,–
